Measured values reported in ChEMBL document CHEMBL1121642, “Synthesis and antiherpetic activity of some 4-[(aryloxy)alkyl]pyrazoles” (1981).
Values after ≈ are worked out from the molar mass of the structure shown. Active and inactive are the calls of the source. No cut-off for these calls is given here.

Tests used:
Human alphaherpesvirus 2 [1] = assay: Tested in vitro for minimum inhibitory activity against Herpes simplex virus type -2 (HSV-2); type: functional
Human alphaherpesvirus 2 [2] = assay: Tested in vitro for minimum inhibitory activity against Herpes simplex virus type -2 (HSV-2); Inactive; type: functional, organism-based
Mus musculus [3] = species on record: Mus musculus; assay: Effect on the survival rate of mice infected intravaginally with Herpes simplex virus type -2 (HSV-2) at 10% dosage twice in a day; type: functional
How it was run: (§1)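 Mice infected intravaginally with a tampon (dental pellet) saturated with HSV suspension. Aqueous drug solution given intravaginally b.i.d. on cotton tampons, starting 4 h postinfection. Each tampon stayed in 24 h, was re-moistened with 0.02 mL drug 6 h after insertion, and was replaced daily. Deaths were recorded daily to 14 days. Read-out: % survival and average survival time, with survivors scored >14 days.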

Mus musculus [4] = species on record: Mus musculus; assay: Effect on the survival rate of mice infected intravaginally with Herpes simplex virus type -2 (HSV-2) at 5% dosage twice in a day; type: functional; how it was run: as §1

Structure (SMILES) | MIC (Human alphaherpesvirus 2 [1]) | MIC (Human alphaherpesvirus 2 [2]) | further results
COc1ccc(OCCCCCCc2c(C)nn(C)c2C)c(Cl)c1 | 0.7 µg/mL (≈ 1.99 µM) |  | 
COc1ccc(OCCCCCCCc2c(C)nn(C)c2C)c(Cl)c1 | 0.7 µg/mL (≈ 1.92 µM) |  | Average survival (Mus musculus [3]): >10 days; Survival (Mus musculus [3]): 30%; Average survival (Mus musculus [4]): >7 days; Survival (Mus musculus [4]): 10%
CCCCn1nc(C)c(CCCCCCOc2ccc(OC)cc2Cl)c1C | 6 µg/mL (≈ 15.3 µM) |  | 
CCc1nn(CCO)c(CC)c1CCCCCCOc1ccc(OC)cc1Cl | 12 µg/mL (≈ 29.3 µM) |  | 
CCc1nn(CC(F)(F)F)c(CC)c1CCCCCCOc1ccc(OC)cc1Cl |  | inactive | 
CCc1n[nH]c(CC)c1CCCCCCOc1ccc(SC)cc1Cl |  | inactive | 

More lines, main results first:

MIC (Human alphaherpesvirus 2 [1]) | MIC (Human alphaherpesvirus 2 [2]) | Structure (SMILES) | further results
6 µg/mL (≈ 15.8 µM) |  | CCc1n[nH]c(CC)c1CCCCCCCOc1ccc(OC)cc1Cl | 
 | inactive | CCc1n[nH]c(CC)c1CCCCCCOc1ccc(OC)cc1 | 
3 µg/mL (≈ 8.22 µM) |  | CCc1nn(C)c(CC)c1CCCCCOc1ccc(OC)cc1Cl | 
